Screening data from PubChem.
T cruzi growth-1: blocks T. cruzi growth in NIH3T3 culture | T. cruzi beta-gal in NIH3T3, GalScreen luminescence, 90 h | actives 5.9% (n = 77,000) | inhibition, % at 8.34 µM;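 active = mean inhibition above about 93%, with at least 55% of replicates each passing it, limit read from the data, passing the limit was not always enough; inconclusive = only one of those two conditions holds; inactive = neither condition holds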
IDH1 R132H inh: IDH1 R132H (human) inhibition; O75874; IDH1 R132H reductase, diaphorase/resazurin fluorescence, 60 min; inhibition, % at 10 µM; actives 0.18% (n = 70,000); in the data active = inhibition above about 34%; inconclusive = no clear call, values can overlap the other calls; inactive = below about 11%
Target sequence (O75874 whole entry R132H): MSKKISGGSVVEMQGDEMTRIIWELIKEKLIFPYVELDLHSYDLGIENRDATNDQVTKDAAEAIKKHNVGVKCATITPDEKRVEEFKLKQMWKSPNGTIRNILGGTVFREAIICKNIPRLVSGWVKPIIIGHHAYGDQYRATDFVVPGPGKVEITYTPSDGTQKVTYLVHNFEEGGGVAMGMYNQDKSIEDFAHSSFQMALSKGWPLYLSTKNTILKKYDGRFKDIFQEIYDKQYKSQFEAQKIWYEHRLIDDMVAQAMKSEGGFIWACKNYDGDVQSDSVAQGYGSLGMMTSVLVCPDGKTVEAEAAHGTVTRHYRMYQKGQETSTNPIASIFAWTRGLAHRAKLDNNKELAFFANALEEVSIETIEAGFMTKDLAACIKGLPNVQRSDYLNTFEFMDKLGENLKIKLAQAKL
GASC1 inh: blocks human GASC-1 (KDM4C) demethylase activity; Q9H3R0; inhibition, % at 12.5 µM; actives 0.15% (n = 96,000); GST-KDM4C 2-372, H3K9me3 peptide, LANCE TR-FRET;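 active = mean replicate inhibition above about 25%, with at least 55% of replicates also reaching it, limit read from the data, passing the limit was not always enough; inconclusive = only one of those two conditions met; inactive = neither condition met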
Target sequence (Q9H3R0 2-372 limits assumed): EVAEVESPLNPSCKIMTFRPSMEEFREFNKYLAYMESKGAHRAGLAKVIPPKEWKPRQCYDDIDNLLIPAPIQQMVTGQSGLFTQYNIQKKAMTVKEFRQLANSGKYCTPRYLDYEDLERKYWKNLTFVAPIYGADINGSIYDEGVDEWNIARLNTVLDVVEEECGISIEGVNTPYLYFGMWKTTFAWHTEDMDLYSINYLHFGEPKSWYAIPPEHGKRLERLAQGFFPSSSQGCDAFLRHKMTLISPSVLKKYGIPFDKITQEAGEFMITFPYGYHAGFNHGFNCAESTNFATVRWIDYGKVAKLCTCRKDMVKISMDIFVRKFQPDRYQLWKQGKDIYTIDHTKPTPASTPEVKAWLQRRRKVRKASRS
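Material: GST-tagged GASC-1 (JMJD2C) catalytic fragment, aa 2-372 / Quantity: enzyme final amount 10 nM / Medium: HEPES buffer, pH 7.5, plus ascorbate / Doses: one test concentration per compound / Incubation: 30 min reaction, 60 min detection, RT / Measured by: LANCE TR-FRET / Read-out: inhibition from TR-FRET ratio decrease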
Pf Dd2 inh: P. falciparum Dd2 growth inhibition. AID 1159554. activity change, % at 10 µM. actives 2.3% (n = 94,000). SYBR Green, 72 h; stronger effect = lower value; in the data active = activity change below about -80%; inconclusive = no clear call, values can overlap the other calls
T cruzi growth-2: blocks T. cruzi growth in NIH3T3 host cells; shares compounds with T cruzi growth-1; T. cruzi beta-gal in NIH3T3, GalScreen luminescence, 90 h; inhibition, % at 8.35 µM; actives 72% (n = 5,600); AID 651739;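 active = mean replicate inhibition above about 95% and at least 55% of replicates individually reaching it, limit read from the data; inconclusive = only one of the two criteria is met; inactive = neither criterion is met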
T cruzi growth-3: inhibitors of T. cruzi proliferation | shares compounds with T cruzi growth-1 | T. cruzi beta-gal in NIH3T3, GalScreen luminescence, 90 h | AID 651740 | actives 21% (n = 5,600) | inhibition, % at 2.09 µM;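 active = mean inhibition above about 95%, with at least 55% of replicates also reaching it, limit read from the data; inconclusive = meets just one of the two conditions; inactive = meets neither condition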
NIH3T3 tox: NIH/3T3 (mouse) viability loss; actives 14% (n = 5,600); cytotoxicity (signal decrease), % at 8.35 µM; shares compounds with T cruzi growth-1; NIH/3T3 viability, CellTiter-Glo ATP luminescence, 90 h; AID 651742;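 active = mean signal decrease across replicates above about 35% based on untreated-well scatter, with enough replicates individually passing, limit read from the data; inconclusive = no rule stated though some were filed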
3T3 cytotox 2: NIH/3T3 (mouse) viability loss; shares compounds with T cruzi growth-1; NIH/3T3 viability, CellTiter-Glo ATP luminescence, 90 h; actives 56% (n = 5,600); AID 651744; inhibition, % at 24.9 µM;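 active = mean loss of cell viability signal at or above a set limit, and enough replicates individually reaching it; inconclusive = meets only the mean limit or only the replicate share; inactive = meets neither condition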
Each line names hits and unclear results; the compound was inactive in the other large screens (follow-up assays come after a bar, where shown); ! = not active in a repeat. An excerpt weighted towards active compounds, which were near 5.9% of everything screened.

CC(C)CC#Cc1ccc2c(c1)O[C@@H](CN(C)C(=O)Nc1ccccc1F)[C@@H](C)CN([C@H](C)CO)S2(=O)=O	T cruzi growth-1 107.7 | T cruzi growth-2 106.2 | T cruzi growth-3 inconclusive | NIH3T3 tox inactive | 3T3 cytotox 2 98.8
Cc1cc(-c2ccc(Cl)cc2)nc(SCC(=O)Nc2ccccc2)n1	none (no result: T cruzi growth-1, GASC1 inh, Pf Dd2 inh)
OC[C@H]1[C@H](c2ccc(C#Cc3ccccc3F)cc2)[C@H]2CN(CC3CCOCC3)CCCCN21	none (no result: IDH1 R132H inh)
C[C@@H]1CN([C@H](C)CO)C(=O)c2cc(NS(=O)(=O)c3ccc(Cl)cc3)ccc2O[C@@H]1CN(C)Cc1ccc(C(F)(F)F)cc1	T cruzi growth-1 128 | T cruzi growth-2 inconclusive | T cruzi growth-3 inactive | NIH3T3 tox 94 | 3T3 cytotox 2 103
COc1ccc(CN(C)C[C@H]2OCCCC[C@H](C)Oc3ccc(NC(=O)Nc4cccc5ccccc45)cc3C(=O)N([C@H](C)CO)C[C@H]2C)cc1	T cruzi growth-1 inconclusive, Pf Dd2 inh -89.9 | T cruzi growth-2 98.2 | T cruzi growth-3 106.2 | NIH3T3 tox inactive | 3T3 cytotox 2 55.4
C[C@H](CO)N1C[C@H](C)[C@@H](CN(C)C(=O)c2cccnc2)Oc2cc(C#CC3CC3)ccc2S1(=O)=O	IDH1 R132H inh 42
CO[C@H]1CN(C)C(=O)c2ccc(NC(=O)Nc3cc(Cl)cc(Cl)c3)cc2OC[C@H](C)NC[C@H]1C	Pf Dd2 inh -89 (no result: GASC1 inh)
O=C(O)CC1C(=O)N(c2ccccc2)C(=S)N1c1ccccc1 (stereo not given)	none (no result: T cruzi growth-1, GASC1 inh, Pf Dd2 inh)
C[C@@H]1CN([C@H](C)CO)C(=O)c2cc(NC(=O)Cc3ccccc3)ccc2O[C@@H](C)CCCCO[C@@H]1CN(C)S(=O)(=O)c1ccc(Cl)cc1	T cruzi growth-1 108, Pf Dd2 inh -84 (no result: IDH1 R132H inh) | T cruzi growth-2 109 | T cruzi growth-3 inactive | NIH3T3 tox inactive | 3T3 cytotox 2 inactive
CC(C)CC#Cc1ccc2c(c1)O[C@@H](CN(C)C(=O)C1CCC1)[C@H](C)CN([C@H](C)CO)S2(=O)=O	T cruzi growth-1 inconclusive (no result: IDH1 R132H inh) | T cruzi growth-2 102 | T cruzi growth-3 inactive | NIH3T3 tox inactive | 3T3 cytotox 2 101
COc1ccc(S(=O)(=O)N2CCCCN3[C@H](CO)[C@H](c4ccc(C#CC(C)C)cc4)[C@@H]3C2)cc1	none (no result: IDH1 R132H inh)
C[C@@H]1CN([C@@H](C)CO)C(=O)c2cc(NC(=O)CCCN(C)C)ccc2O[C@@H](C)CCCCO[C@@H]1CN(C)Cc1ccc(C(F)(F)F)cc1	none (no result: IDH1 R132H inh)
COc1ccc(CN(C)C[C@H]2OCCCC[C@H](C)Oc3ccc(NS(=O)(=O)c4ccccc4)cc3C(=O)N([C@H](C)CO)C[C@H]2C)cc1	T cruzi growth-1 102.2 | T cruzi growth-2 108.4 | T cruzi growth-3 inactive | NIH3T3 tox inactive | 3T3 cytotox 2 inconclusive
N#C[C@@H]1[C@@H](c2ccc(-c3cccc(F)c3)cc2)[C@H](CO)N1S(=O)(=O)c1cccc(F)c1	T cruzi growth-1 99.0 (no result: IDH1 R132H inh) | T cruzi growth-2 102.4 | T cruzi growth-3 inactive | NIH3T3 tox 40.9 | 3T3 cytotox 2 106.8
C[C@@H]1CN([C@H](C)CO)S(=O)(=O)c2ccc(C#Cc3ccccn3)cc2O[C@H]1CN(C)C	none (no result: T cruzi growth-1)
CCOC(=O)c1c(NC(=O)c2ccc(Cn3cc(Br)cn3)o2)sc2c1CCCC2	none (no result: T cruzi growth-1, GASC1 inh, Pf Dd2 inh)
COc1ccccc1C(=O)N1CCN(c2ccc([N+](=O)[O-])c(NCc3cccnc3)c2)CC1	none (no result: T cruzi growth-1, GASC1 inh, Pf Dd2 inh)
COC(=O)c1c(NC(=O)c2ccc(OC)c(OC)c2)sc2c1C(C(=O)OC)CC2 (stereo not given)	none (no result: T cruzi growth-1, GASC1 inh, Pf Dd2 inh)
COc1ccc(NC(=O)N(C)C[C@H]2Oc3cc(C#CCC(C)C)ccc3S(=O)(=O)N([C@H](C)CO)C[C@@H]2C)cc1	none
O=C(c1cnccn1)N1CC[C@H]2[C@H](CO)Nc3ccc(-c4ccccc4F)cc3[C@H]21	T cruzi growth-1 98.7 (no result: IDH1 R132H inh) | T cruzi growth-2 96.1 | T cruzi growth-3 inactive | NIH3T3 tox inactive | 3T3 cytotox 2 inactive
CC(C)C#Cc1ccc2c(c1)O[C@H](CN(C)Cc1cccnc1)[C@H](C)CN([C@@H](C)CO)S2(=O)=O	T cruzi growth-1 104.0 | T cruzi growth-2 98.0 | T cruzi growth-3 inactive | NIH3T3 tox inconclusive | 3T3 cytotox 2 65.3
Cc1ccc(S(=O)(=O)Nc2ccc3c(c2)C(=O)N([C@@H](C)CO)C[C@H](C)[C@H](CN(C)Cc2ccc(C(F)(F)F)cc2)O3)cc1	T cruzi growth-1 99 | T cruzi growth-2 103 | T cruzi growth-3 100 | NIH3T3 tox inactive | 3T3 cytotox 2 99
COc1ccc(CN2C[C@H](C)[C@@H](OC)CN(C)C(=O)c3ccc(NC(=O)c4nc5ccccc5s4)cc3OC[C@H]2C)cc1	T cruzi growth-1 inconclusive | T cruzi growth-2 109.7 | T cruzi growth-3 113.9 | NIH3T3 tox inactive | 3T3 cytotox 2 inactive
CCn1c(NCCCO)nc2ccccc21	none (no result: T cruzi growth-1, GASC1 inh, Pf Dd2 inh)
CC(C)CC#Cc1ccc2c(c1)O[C@H](CN(C)C(=O)Nc1ccccc1)[C@@H](C)CN([C@H](C)CO)S2(=O)=O	T cruzi growth-1 117! | T cruzi growth-2 107 | T cruzi growth-3 inactive | NIH3T3 tox inactive | 3T3 cytotox 2 inconclusive
COc1ccc(C#Cc2ccc3c(c2)[C@H]2[C@H](CCN2S(=O)(=O)c2ccccc2F)[C@H](CO)N3C)cc1	none (no result: IDH1 R132H inh)
N#C[C@@H]1[C@H](c2ccc(C#Cc3ccccc3F)cc2)[C@H](CO)N1C(=O)C1CCC1	none (no result: IDH1 R132H inh)
COc1ccc(S(=O)(=O)N(C)C[C@H]2OCCCC[C@@H](C)Oc3ccc(NC(=O)Nc4ccccc4)cc3C(=O)N([C@H](C)CO)C[C@@H]2C)cc1	none (no result: IDH1 R132H inh)
CCOC(=O)c1c(C)c(C#N)c(/N=C/N(C)C)n1-c1ccc(Cl)cc1Cl	none (no result: T cruzi growth-1, GASC1 inh, Pf Dd2 inh)
Cc1ccc(S(=O)(=O)N(C)C[C@@H]2OCCCC[C@H](C)Oc3ccc(NC(=O)Cc4ccccc4)cc3C(=O)N([C@H](C)CO)C[C@@H]2C)cc1	T cruzi growth-1 112 (no result: IDH1 R132H inh) | T cruzi growth-2 101 | T cruzi growth-3 inactive | NIH3T3 tox inactive | 3T3 cytotox 2 inconclusive
COc1ccccc1CNC(=O)C[C@H]1CC[C@H]2[C@@H](COC[C@@H](O)CN2Cc2ccc3c(c2)OCO3)O1	none (no result: IDH1 R132H inh)
